Results published in ChEMBL document CHEMBL1138624, “Design, synthesis, and quantitative structure-activity relationship of cytotoxic gamma-carboline derivatives” (Bioorg Med Chem, 2009).

Tests used:
Type in all cases: functional, cell-based
[1] = system: K562; assay: Cytotoxicity against human K562 cells after 48 hrs by MTT assay; settings: K562, 48 h
How it was run: (§1)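 Cell lines sourced from Shanghai Institute of Pharmaceutical Industry; K562R is a multidrug-resistant subline. Cells exposed to compound for 48 h, then MTT in RPMI-1640 added with a further 4 h at 37 °C. Formazan dissolved in DMSO, absorbance read at 570 nm. Triplicate wells in three independent experiments. IC50 (50% inhibition of viability) from dose-effect analysis, reported as mean of three experiments.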

[2] = system: K562; assay: Cytotoxicity against multidrug-resistant human K562 cells after 48 hrs by MTT assay; settings: K562, 48 h; how it was run: as §1
[3] = system: HCT-116; assay: Cytotoxicity against human HCT116 cells after 48 hrs by MTT assay; settings: HCT-116, 48 h; how it was run: as §1
[4] = system: MCF7; assay: Cytotoxicity against human MCF7 cells after 48 hrs by MTT assay; settings: MCF7, 48 h; how it was run: as §1
[5] = system: A549; assay: Cytotoxicity against human A549 cells after 48 hrs by MTT assay; settings: A549, 48 h; how it was run: as §1
[6] = Cytotoxicity against human SGC cells after 48 hrs by MTT assay; how it was run: as §1

| SMILES | IC50 ([1]; read-out: IC50) | IC50 ([1]; read-out: pIC50 (converted)) | IC50 [2] | IC50 [3] | IC50 [4] | IC50 [5] | IC50 [6] |
| --- | --- | --- | --- | --- | --- | --- | --- |
| CCn1c2ccncc2c2cc(NC(=O)c3ccc(OC)cc3)ccc21 | 11.3 µM | 11.3 µM | 5.15 µM | 50.7 µM | 4.92 µM | 72 µM | 21.3 µM |
| O=S(=O)(Oc1ccccc1)c1ccc2[nH]c3ccncc3c2c1 | 77.4 µM | 77.4 µM | 48.9 µM | 45.2 µM | 38.6 µM | > 100 µM | > 100 µM |
| CCn1c2ccncc2c2cc(NC(=O)c3ccccc3O)ccc21 | 12.7 µM | 12.7 µM | 22.9 µM | > 100 µM | 20.9 µM | > 100 µM | 19.2 µM |
| COc1cc(NS(=O)(=O)c2ccc3[nH]c4ccncc4c3c2)cc(OC)c1OC | 11.3 µM | 11.3 µM | 73.4 µM | 16.9 µM | 19.2 µM | 48.2 µM | > 100 µM |
| CCN(c1cc(OC)c(OC)c(OC)c1)S(=O)(=O)c1ccc2c(c1)c1cnccc1n2CC | 1.02 µM | 1.02 µM | 3.02 µM | 10.2 µM | 2.07 µM | 33.9 µM | 13.8 µM |
| CCN(c1cc(OC)c(OC)c(OC)c1)S(=O)(=O)c1ccc2c(c1)c1c[n+](CC)ccc1n2CC | > 100 µM | – | > 100 µM | > 100 µM | > 100 µM | > 100 µM | > 100 µM |
| CCn1c2ccncc2c2cc(NC(=O)c3cccnc3)ccc21 | 14.5 µM | 14.5 µM | 40.6 µM | 87.2 µM | 18.1 µM | 73.5 µM | 50.9 µM |
| CCn1c2ccncc2c2cc(NC(=O)c3ccc(Br)cc3)ccc21 | 13.2 µM | 13.2 µM | 15.6 µM | > 100 µM | 11.9 µM | > 100 µM | 71.2 µM |
| CCn1c2ccncc2c2cc(NC(=O)c3ccc(S(C)(=O)=O)cc3)ccc21 | 22.9 µM | 22.9 µM | 96.6 µM | > 100 µM | 22.8 µM | > 100 µM | 36 µM |
| CCn1c2ccncc2c2cc(NC(=O)c3ccccc3Cl)ccc21 | 8.58 µM | 8.57 µM | 22.9 µM | 2.63 µM | 6.52 µM | 37.3 µM | 20.8 µM |
| O=S(=O)(Oc1ccc(Cl)cc1)c1ccc2[nH]c3ccncc3c2c1 | 20.5 µM | 20.5 µM | 13.9 µM | 32 µM | 26.3 µM | 47.3 µM | 39.7 µM |
| CCn1c2ccncc2c2cc(S(=O)(=O)Nc3ccccc3)ccc21 | 20.7 µM | 20.7 µM | > 100 µM | 13.7 µM | 0.88 µM | > 100 µM | 8 µM |
| CCn1c2ccncc2c2cc(NC(=O)c3ccccc3)ccc21 | 26.2 µM | 26.2 µM | 10.6 µM | > 100 µM | 11.8 µM | > 100 µM | 26.5 µM |
| CCn1c2ccncc2c2cc(NC(=O)c3cc(OC)c(OC)c(OC)c3)ccc21 | 13.6 µM | 13.6 µM | – | – | – | 15.9 µM | 16.1 µM |
| COc1ccc(OS(=O)(=O)c2ccc3[nH]c4ccncc4c3c2)cc1 | 6.6 µM | 6.61 µM | 5.7 µM | 23.9 µM | 16 µM | 22.6 µM | 21.4 µM |
| O=[N+]([O-])c1ccc(OS(=O)(=O)c2ccc3[nH]c4ccncc4c3c2)cc1 | 27.9 µM | 27.9 µM | 8.34 µM | 21 µM | 10.8 µM | 17.5 µM | 7.15 µM |
| Nc1ccc(OS(=O)(=O)c2ccc3[nH]c4ccncc4c3c2)cc1 | 18.4 µM | 18.5 µM | 5.95 µM | 20.9 µM | 16.6 µM | 10.1 µM | 2.12 µM |
| O=S(=O)(Oc1cccc2ccccc12)c1ccc2[nH]c3ccncc3c2c1 | 25.9 µM | 25.9 µM | 10.7 µM | 39.4 µM | 14.3 µM | 33.4 µM | 23.3 µM |
| CCn1c2ccncc2c2cc(S(=O)(=O)Nc3ccncc3)ccc21 | > 100 µM | – | > 100 µM | > 100 µM | > 100 µM | > 100 µM | > 100 µM |
| CCn1c2ccncc2c2cc(S(=O)(=O)Nc3ccc4c(ccn4C)c3)ccc21 | 12.2 µM | 12.2 µM | 16.8 µM | 23.2 µM | 4.99 µM | 73.5 µM | 73.2 µM |
| CCn1c2ccncc2c2cc(S(=O)(=O)Nc3cc(OC)c(OC)c(OC)c3)ccc21 | 6.09 µM | 6.1 µM | > 100 µM | 32.3 µM | 5.8 µM | > 100 µM | > 100 µM |
| O=S(=O)(Oc1cccc(Cl)c1)c1ccc2[nH]c3ccncc3c2c1 | 13.2 µM | 13.2 µM | 8.42 µM | 42.7 µM | 47.5 µM | 43.6 µM | 5.82 µM |
| COc1cc(OS(=O)(=O)c2ccc3[nH]c4ccncc4c3c2)cc(OC)c1OC | 4.5 µM | 4.5 µM | 2.62 µM | 0.77 µM | 0.86 µM | – | 0.15 µM |
| COc1ccccc1OS(=O)(=O)c1ccc2[nH]c3ccncc3c2c1 | 14.1 µM | 14.1 µM | 15.3 µM | 64.1 µM | 24.7 µM | 32 µM | 54.3 µM |
| O=S(=O)(Nc1cccc2ncccc12)c1ccc2[nH]c3ccncc3c2c1 | 12.7 µM | 12.7 µM | 18.5 µM | 30.8 µM | 23.7 µM | 22.8 µM | 95.4 µM |
